“And” between values parts separate entries of the source, which are not always exact repeats. Identical values can stand only once.
System: Fibroblast
Test: Multiplex assay against human fibroblast
Type: toxicity, cell-based
Summary of the method: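 Live cells were stained at seeding with Hoechst33342, BioTracker Green Microtubule Cytoskeleton Dye, MitoTracker Red and Annexin V Alexa Fluor 680, then imaged on a CQ1 microscope at 37°C and 5% CO2 after compound addition. CellPathfinder machine-learning gating split cells into Hoechst high-intensity objects or normal cells. Normal cells were split into healthy, pyknosed or fragmented nuclei, and pyknosed cells into mitotic or apoptotic. Tubulin, mitochondrial-mass and membrane-permeability phenotypes are per cents of healthy-nucleus cells.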

[1] = 12 h, 1 µM, compound concentration 1 uM
[2] = 12 h, 10 µM, compound concentration 10 uM
[3] = 24 h, 1 µM, compound concentration 1 uM
[4] = 24 h, 10 µM, compound concentration 10 uM
[5] = 48 h, 1 µM, compound concentration 1 uM
[6] = 48 h, 10 µM, compound concentration 10 uM

C[C@@H]1C[C@H]2[C@@H]3CCC4=CC(=O)C=C[C@]4(C)[C@@]3(F)[C@@H](O)C[C@]2(C)[C@@]1(O)C(=O)CO [DEXAMETHASONE]
Population Apoptotic (%) [1]: 62% and 38% | Population Fragmented Nuclei (%) [1]: 18% and 30% | Population Healthy Nuclei (%) [1]: 66% and 48% | Population Hoechst High Intensity Objects (%) [1]: 7% and 3% | Population Membrane Permeable-Phenotype (%) [1]: 0% and 9% | Population Mitochondria Different-Phenotype (%) [1]: 2% and 4% | Population Mitotic Cells (%) [1]: 37% and 61% | Population Normal (%) [1]: 92% and 96% | Population Pyknosed Nuclei (%) [1]: 15% and 20% | Population Tubulin-Different-Phenotype (%) [1]: 26% and 52% | Population Apoptotic (%) [2]: 35% and 30% | Population Fragmented Nuclei (%) [2]: 20% and 24% | Population Healthy Nuclei (%) [2]: 65% and 52% | Population Hoechst High Intensity Objects (%) [2]: 2% and 6% | Population Membrane Permeable-Phenotype (%) [2]: 1% and 4% | Population Mitochondria Different-Phenotype (%) [2]: 5% and 2% | Population Mitotic Cells (%) [2]: 65% and 69% | Population Normal (%) [2]: 98% and 93% | Population Pyknosed Nuclei (%) [2]: 13% and 23% | Population Tubulin-Different-Phenotype (%) [2]: 22% and 53% | Population Apoptotic (%) [3]: 48% and 31% | Population Fragmented Nuclei (%) [3]: 14% and 29% | Population Healthy Nuclei (%) [3]: 68% and 50% | Population Hoechst High Intensity Objects (%) [3]: 5% and 6% | Population Membrane Permeable-Phenotype (%) [3]: 1% and 4% | Population Mitochondria Different-Phenotype (%) [3]: 3% and 1% | Population Mitotic Cells (%) [3]: 52% and 68% | Population Normal (%) [3]: 94% and 93% | Population Pyknosed Nuclei (%) [3]: 17% and 19% | Population Tubulin-Different-Phenotype (%) [3]: 26% and 53% | Population Apoptotic (%) [4]: 42% and 30% | Population Fragmented Nuclei (%) [4]: 15% and 30% | Population Healthy Nuclei (%) [4]: 65% and 44% | Population Hoechst High Intensity Objects (%) [4]: 3% and 6% | Population Membrane Permeable-Phenotype (%) [4]: 1% and 10% | Population Mitochondria Different-Phenotype (%) [4]: 6% and 2% | Population Mitotic Cells (%) [4]: 57% and 69% | Population Normal (%) [4]: 96% and 93% | Population Pyknosed Nuclei (%) [4]: 18% and 24% | Population Tubulin-Different-Phenotype (%) [4]: 22% and 45% | Population Apoptotic (%) [5]: 46% and 37% | Population Fragmented Nuclei (%) [5]: 22% and 38% | Population Healthy Nuclei (%) [5]: 52% and 46% | Population Hoechst High Intensity Objects (%) [5]: 6% and 4% | Population Membrane Permeable-Phenotype (%) [5]: 2% and 4% | Population Mitochondria Different-Phenotype (%) [5]: 4% | Population Mitotic Cells (%) [5]: 53% and 62% | Population Normal (%) [5]: 93% and 95% | Population Pyknosed Nuclei (%) [5]: 24% and 14% | Population Tubulin-Different-Phenotype (%) [5]: 34% and 53% | Population Apoptotic (%) [6]: 50% and 37% | Population Fragmented Nuclei (%) [6]: 22% and 36% | Population Healthy Nuclei (%) [6]: 55% and 43% | Population Hoechst High Intensity Objects (%) [6]: 4% and 7% | Population Membrane Permeable-Phenotype (%) [6]: 0% and 10% | Population Mitochondria Different-Phenotype (%) [6]: 7% and 0% | Population Mitotic Cells (%) [6]: 50% and 62% | Population Normal (%) [6]: 95% and 92% | Population Pyknosed Nuclei (%) [6]: 22% and 20% | Population Tubulin-Different-Phenotype (%) [6]: 19% and 39%

O=C(O)Cc1ccccc1Nc1c(Cl)cccc1Cl [DICLOFENAC]
Population Apoptotic (%) [1]: 43% and 33% | Population Fragmented Nuclei (%) [1]: 14% and 25% | Population Healthy Nuclei (%) [1]: 67% and 49% | Population Hoechst High Intensity Objects (%) [1]: 0% and 2% | Population Membrane Permeable-Phenotype (%) [1]: 1% and 7% | Population Mitochondria Different-Phenotype (%) [1]: 6% | Population Mitotic Cells (%) [1]: 56% and 66% | Population Normal (%) [1]: 99% and 97% | Population Pyknosed Nuclei (%) [1]: 17% and 25% | Population Tubulin-Different-Phenotype (%) [1]: 25% and 49% | Population Apoptotic (%) [2]: 32% and 38% | Population Fragmented Nuclei (%) [2]: 14% and 36% | Population Healthy Nuclei (%) [2]: 68% and 46% | Population Hoechst High Intensity Objects (%) [2]: 0% and 6% | Population Membrane Permeable-Phenotype (%) [2]: 0% and 16% | Population Mitochondria Different-Phenotype (%) [2]: 5% and 8% | Population Mitotic Cells (%) [2]: 68% and 61% | Population Normal (%) [2]: 99% and 93% | Population Pyknosed Nuclei (%) [2]: 17% | Population Tubulin-Different-Phenotype (%) [2]: 24% and 54% | Population Apoptotic (%) [3]: 52% and 35% | Population Fragmented Nuclei (%) [3]: 15% and 28% | Population Healthy Nuclei (%) [3]: 66% and 49% | Population Hoechst High Intensity Objects (%) [3]: 2% and 3% | Population Membrane Permeable-Phenotype (%) [3]: 0% and 12% | Population Mitochondria Different-Phenotype (%) [3]: 4% and 6% | Population Mitotic Cells (%) [3]: 47% and 64% | Population Normal (%) [3]: 97% and 96% | Population Pyknosed Nuclei (%) [3]: 17% and 21% | Population Tubulin-Different-Phenotype (%) [3]: 29% and 50% | Population Apoptotic (%) [4]: 30% and 50% | Population Fragmented Nuclei (%) [4]: 16% and 31% | Population Healthy Nuclei (%) [4]: 68% and 50% | Population Hoechst High Intensity Objects (%) [4]: 5% and 2% | Population Membrane Permeable-Phenotype (%) [4]: 0% and 8% | Population Mitochondria Different-Phenotype (%) [4]: 5% and 10% | Population Mitotic Cells (%) [4]: 69% and 50% | Population Normal (%) [4]: 94% and 97% | Population Pyknosed Nuclei (%) [4]: 15% and 18% | Population Tubulin-Different-Phenotype (%) [4]: 19% and 55% | Population Apoptotic (%) [5]: 85% and 57% | Population Fragmented Nuclei (%) [5]: 21% and 36% | Population Healthy Nuclei (%) [5]: 61% and 53% | Population Hoechst High Intensity Objects (%) [5]: 3% and 5% | Population Membrane Permeable-Phenotype (%) [5]: 4% | Population Mitochondria Different-Phenotype (%) [5]: 4% | Population Mitotic Cells (%) [5]: 15% and 42% | Population Normal (%) [5]: 96% and 94% | Population Pyknosed Nuclei (%) [5]: 16% and 10% | Population Tubulin-Different-Phenotype (%) [5]: 24% and 44% | Population Apoptotic (%) [6]: 73% and 30% | Population Fragmented Nuclei (%) [6]: 22% and 35% | Population Healthy Nuclei (%) [6]: 65% and 50% | Population Hoechst High Intensity Objects (%) [6]: 3% | Population Membrane Permeable-Phenotype (%) [6]: 0% and 4% | Population Mitochondria Different-Phenotype (%) [6]: 3% and 6% | Population Mitotic Cells (%) [6]: 26% and 69% | Population Normal (%) [6]: 96% | Population Pyknosed Nuclei (%) [6]: 12% and 14% | Population Tubulin-Different-Phenotype (%) [6]: 28% and 53%

— ChEMBL document CHEMBL5724801, “EUbOPEN Chemogenomics Library - Multiplex” (2024)
